According to ChEMBL document CHEMBL3244024, “Synthesis and antiallergic activity of some mono- and disubstituted xanthone-2-carboxylic acids” (1978):

tested on: Rattus norvegicus; assay: Antiallergic activity in iv dosed Sprague-Dawley rat assessed as inhibition of egg albumin-induced passive cutaneous anaphylaxis after 15 to 25 mins relative to disodium cromoglycate; assay type: functional
Procedure, shortened: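 Reaginic antiserum from rats immunized with 1.25 mg egg albumin sc plus H. pertussis vaccine ip, bled 11 days later. Recipient rats sensitized intradermally with two antiserum dilutions in 0.1 mL saline. Challenged 24 h later iv with 1.0 mL buffered saline (pH 7.2) holding 1.0 mg albumin, 0.5% Evans blue and test compound. Usually three doses (fivefold increments), ≥5 rats per group.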

For `CCCCOc1cc([S+](C)[O-])cc2c(=O)c3cc(C(=O)O)ccc3oc12` (stereo not given), the “fold change (FC)” value was 260.

tested on: Rattus norvegicus; assay: Antiallergic activity in iv dosed Sprague-Dawley rat assessed as inhibition of egg albumin-induced passive cutaneous anaphylaxis after 15 to 25 mins relative to disodium cromoglycate

Going from `CC(C)[S+]([O-])c1ccc2oc3ccc(C(=O)O)cc3c(=O)c2c1` (stereo not given) to `C[S+]([O-])c1ccc2oc3ccc(C(=O)O)cc3c(=O)c2c1` (stereo not given) [TIXANOX], the RPCA relative potency rises from 4 to 25.

First: CS(=O)(=O)c1ccc2oc3ccc(C(=O)O)cc3c(=O)c2c1
Second: CC(=O)c1ccc2oc3ccc(C(=O)O)cc3c(=O)c2c1
The RPCA relative potency of the first is higher: 7 for the first, 6 for the second.

First: CCCCOc1cc([S+](C)[O-])cc2c(=O)c3cc(C(=O)O)ccc3oc12 (stereo not given)
Second: CCCCCOc1cc([S+](C)[O-])cc2c(=O)c3cc(C(=O)O)ccc3oc12 (stereo not given)
The RPCA relative potency of the first is higher: 260 for the first, 90 for the second.

Compared with `CCC(=O)c1ccc2oc3ccc(C(=O)O)cc3c(=O)c2c1`, `CC(C)C(=O)c1ccc2oc3ccc(C(=O)O)cc3c(=O)c2c1` is higher in RPCA relative potency: 2 for the first, 3 for the second.

First: O=C(O)c1ccc2oc3ccc(C(=O)C4CC4)cc3c(=O)c2c1
Second: O=C(O)c1ccc2oc3ccc(C(=O)C4CCCC4)cc3c(=O)c2c1
The RPCA relative potency of the first is higher: 3 for the first, 2 for the second.

Compared with `CSc1ccc2oc3ccc(C(=O)O)cc3c(=O)c2c1`, `CC(C)Sc1ccc2oc3ccc(C(=O)O)cc3c(=O)c2c1` is lower in RPCA relative potency: 5 for the first, 2 for the second.

Compared with `COc1cc(OC)c2oc3ccc(C(=O)O)cc3c(=O)c2c1`, `COc1cc(OC)c2c(=O)c3cc(C(=O)O)ccc3oc2c1` is lower in RPCA relative potency: 6 for the first, 0.1 for the second.

First: COc1cc2oc3ccc(C(=O)O)cc3c(=O)c2cc1OC
Second: Cc1cc2oc3ccc(C(=O)O)cc3c(=O)c2cc1C
The RPCA relative potency of the first is higher: 2 for the first, 0.2 for the second.

First: Cc1cc(C)c2oc3ccc(C(=O)O)cc3c(=O)c2c1
Second: Cc1ccc2oc3ccc(C(=O)O)cc3c(=O)c2c1C
The RPCA relative potency of the first is higher: 1 for the first, 0.2 for the second.

First: CCOc1cc([S+](C)[O-])cc2c(=O)c3cc(C(=O)O)ccc3oc12 (stereo not given)
Second: CCCOc1cc([S+](C)[O-])cc2c(=O)c3cc(C(=O)O)ccc3oc12 (stereo not given)
The RPCA relative potency of the first is higher: 80 for the first, 50 for the second.

First: CC(C)Oc1cc([S+](C)[O-])cc2c(=O)c3cc(C(=O)O)ccc3oc12 (stereo not given)
Second: CC(C)CCOc1cc([S+](C)[O-])cc2c(=O)c3cc(C(=O)O)ccc3oc12 (stereo not given)
The RPCA relative potency of the first is higher: 190 for the first, 100 for the second.

Compared with `C[S+]([O-])c1cc(OC2CCCC2)c2oc3ccc(C(=O)O)cc3c(=O)c2c1` (stereo not given), `CCCCCCCCOc1cc([S+](C)[O-])cc2c(=O)c3cc(C(=O)O)ccc3oc12` (stereo not given) is lower in RPCA relative potency: 100 for the first, 35 for the second.
